# Measurements taken from PubChem BioAssay AID493097 (Broad Institute, 2011).
# Calls of active or inactive are those of the source.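 Rule for the calls: active = falling signal with a fitted half-maximal concentration at most ten times the top valid dose; inconclusive = flat fit with 30 to 70 percent inhibition, or a poor fit; inactive = the rest.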
# Test system: not listed separately
# Assay: inhibition of V. harveyi QS light output, dose response, counter-screen for LuxS inhibitor project, strain BB721, dry powder, set 4 (AID 493097)
# Settings: Vibrio harveyi BB721 constitutive QS, luminescence, 9 h; at 16 µM (top of the series)
# Procedure, shortened: (§1)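 Assay system: Vibrio harveyi strain BB721 with constitutively active quorum sensing | Amount: Bacteria seeded at starting optical density OD600 0.0005 | Incubation: Compound exposure of bacteria for 9 h at 30 °C | Buffer or medium: AB medium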
row,Compound,"activity change, negative = inhibition"
1,Cn1cnc(S(=O)(=O)Nc2ccccc2Cl)c1,12.3% (inactive)
2,Cn1cnc(S(=O)(=O)Nc2ccccc2F)c1,6.38% (inactive)
3,CC(=O)Nc1ccccc1NS(=O)(=O)c1cn(C)cn1,6.64% (inactive)
4,Cc1ccccc1NS(=O)(=O)c1cn(C)cn1,5.69% (inactive)
5,CCc1ccc(-c2ccc(C(=O)O)n2C)cc1,-7.36% (inactive)
6,CN(C)C(=O)c1ccccc1NS(=O)(=O)c1cn(C)cn1,8.65% (inactive)
7,COc1ccccc1NS(=O)(=O)c1cn(C)cn1,-0.736% (inactive)

# Test system: Vibrio harveyi BB721 constitutive QS, luminescence, 9 h
# Assay: as above
# Settings: not given
# Procedure, shortened: as §1
row,Compound,AC50 [µM]
1,O=S(=O)(Nc1ccccn1)c1ccc(Oc2ccccc2)cc1,15.5
2,O=S(=O)(Nc1cccnc1)c1ccc(Oc2ccccc2)cc1,0.775
3,C=Cn1c(C(=O)O)ccc1-c1ccc(CC)cc1,13.1
4,Cn1cnc(S(=O)(=O)Nc2ccc(OC(F)(F)F)cc2)c1,14.1
5,O=C1C=C/C(=C/Br)O1,3.92
